Test results published in ChEMBL document CHEMBL1275433 (Antimicrob Agents Chemother, 2008).
Values after ≈ are worked out from the molar mass of the structure shown.

Legend:
DNA gyrase = DNA gyrase (Escherichia coli, UniProt P0AES4+P0AES6); test: Inhibition of Escherichia coli DNA gyrase GyrA/GyrB; format: protein-complex assay
Outline: (§1)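 Enzyme unit: protein needed for 50% supercoiling of 0.4 μg relaxed pBR322 DNA in 1 h at 37°C. Wild-type and mutant enzymes assayed in parallel on the same day under identical conditions. Repeated two to four times; representative values reported.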

[1] = molecular target: DNA gyrase subunit A/DNA gyrase subunit B (Mycobacterium tuberculosis (strain ATCC 25618 / H37Rv), UniProt P9WG45+P9WG47); test: Inhibition of Mycobacterium tuberculosis DNA gyrase GyrA/GyrB; format: protein-complex assay; outline: as §1
Chain of DNA gyrase subunit A/DNA gyrase subunit B (P9WG45 whole entry): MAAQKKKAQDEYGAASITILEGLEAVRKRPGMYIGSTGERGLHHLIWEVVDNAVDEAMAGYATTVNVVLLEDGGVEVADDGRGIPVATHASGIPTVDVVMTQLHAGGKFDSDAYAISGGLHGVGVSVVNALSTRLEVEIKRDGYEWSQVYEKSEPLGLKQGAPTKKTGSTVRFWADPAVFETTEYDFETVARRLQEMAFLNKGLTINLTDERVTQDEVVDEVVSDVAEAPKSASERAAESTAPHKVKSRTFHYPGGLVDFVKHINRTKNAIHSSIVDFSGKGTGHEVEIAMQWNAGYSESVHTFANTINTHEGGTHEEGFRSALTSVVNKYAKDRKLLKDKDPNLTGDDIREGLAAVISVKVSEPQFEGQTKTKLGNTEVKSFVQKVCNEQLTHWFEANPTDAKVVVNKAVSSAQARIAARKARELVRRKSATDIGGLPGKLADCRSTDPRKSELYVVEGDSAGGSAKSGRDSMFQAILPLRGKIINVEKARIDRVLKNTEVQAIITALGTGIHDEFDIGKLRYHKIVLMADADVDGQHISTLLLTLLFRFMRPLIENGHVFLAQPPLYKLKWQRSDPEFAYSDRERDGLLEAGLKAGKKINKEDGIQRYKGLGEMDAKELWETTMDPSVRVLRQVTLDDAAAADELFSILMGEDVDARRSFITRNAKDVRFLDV
Chain of DNA gyrase subunit A/DNA gyrase subunit B (P9WG47 whole entry): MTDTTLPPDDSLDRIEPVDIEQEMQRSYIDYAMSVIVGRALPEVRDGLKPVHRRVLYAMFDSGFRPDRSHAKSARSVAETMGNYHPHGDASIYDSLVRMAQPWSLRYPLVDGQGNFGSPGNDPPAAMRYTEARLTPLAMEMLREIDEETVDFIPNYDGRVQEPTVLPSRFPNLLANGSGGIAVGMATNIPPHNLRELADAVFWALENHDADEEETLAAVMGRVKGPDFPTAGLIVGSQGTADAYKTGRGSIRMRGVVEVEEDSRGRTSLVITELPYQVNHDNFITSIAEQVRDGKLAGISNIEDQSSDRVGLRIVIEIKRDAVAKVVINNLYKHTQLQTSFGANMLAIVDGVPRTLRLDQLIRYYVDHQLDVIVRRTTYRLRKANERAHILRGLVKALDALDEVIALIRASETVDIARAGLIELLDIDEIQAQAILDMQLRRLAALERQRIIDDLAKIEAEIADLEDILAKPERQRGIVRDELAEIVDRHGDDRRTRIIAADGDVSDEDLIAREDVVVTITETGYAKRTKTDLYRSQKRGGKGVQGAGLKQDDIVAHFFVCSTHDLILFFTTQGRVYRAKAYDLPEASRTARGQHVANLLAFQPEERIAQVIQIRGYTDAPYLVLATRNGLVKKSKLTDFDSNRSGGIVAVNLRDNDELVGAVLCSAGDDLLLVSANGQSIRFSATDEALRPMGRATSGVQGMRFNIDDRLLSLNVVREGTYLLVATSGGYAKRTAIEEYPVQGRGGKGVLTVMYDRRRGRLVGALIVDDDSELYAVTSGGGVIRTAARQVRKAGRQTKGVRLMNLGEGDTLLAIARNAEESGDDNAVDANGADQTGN

[2] = molecular target: DNA gyrase subunit A/DNA gyrase subunit B (Mycobacterium tuberculosis (strain ATCC 25618 / H37Rv)) (UniProt P9WG45+P9WG47)
Bacillus subtilis [3] = test: Antimicrobial activity against Bacillus subtilis harboring DNA gyrase GyrB QRDR; format: functional
Helicobacter pylori [4] = test: Antimicrobial activity against Helicobacter pylori harboring DNA gyrase GyrB QRDR; format: functional
Borrelia burgdorferi [5] = test: Antimicrobial activity against Borrelia burgdorferi harboring DNA gyrase GyrA QRDR; format: functional; details: Borreliella burgdorferi
Staphylococcus aureus [6] = test: Antimicrobial activity against Staphylococcus aureus harboring DNA gyrase GyrA QRDR; format: functional, organism-based
Pseudomonas aeruginosa [7] = test: Antimicrobial activity against Pseudomonas aeruginosa harboring DNA gyrase GyrA QRDR; format: functional, organism-based
Neisseria gonorrhoeae [8] = test: Antimicrobial activity against Neisseria gonorrhoeae harboring DNA gyrase GyrA QRDR; format: functional
Streptococcus pneumoniae [9] = test: Antimicrobial activity against Streptococcus pneumoniae harboring DNA gyrase GyrB QRDR; format: functional, organism-based
Salmonella typhimurium [10] = test: Antimicrobial activity against Salmonella enterica Typhimurium harboring DNA gyrase GyrB QRDR; format: functional, Salmonella enterica subsp. enterica serovar Typhimurium
Bacteroides fragilis [11] = test: Antimicrobial activity against Bacteroides fragilis harboring DNA gyrase GyrA QRDR; format: functional
Escherichia coli [12] = test: Antimicrobial activity against Escherichia coli harboring DNA gyrase GyrA QRDR; format: functional, organism-based
Haemophilus influenzae [13] = test: Antimicrobial activity against Haemophilus influenzae harboring DNA gyrase GyrA QRDR; format: functional
[14] = test system: Mycolicibacterium fortuitum; test: Antimicrobial activity against Mycobacterium fortuitum harboring DNA gyrase GyrA QRDR; format: functional, organism-based
[15] = test system: Mycolicibacterium smegmatis; test: Antimicrobial activity against Mycobacterium smegmatis harboring DNA gyrase GyrB QRDR; format: functional, organism-based
Escherichia coli [16] = test: Antimicrobial activity against Escherichia coli harboring DNA gyrase GyrB QRDR; format: functional, organism-based
[17] = test system: Mycolicibacterium smegmatis; test: Antimicrobial activity against Mycobacterium smegmatis harboring DNA gyrase GyrA QRDR; format: functional, organism-based
Klebsiella oxytoca [18] = test: Antimicrobial activity against Klebsiella oxytoca harboring DNA gyrase GyrB QRDR; format: functional
[19] = molecular target: DNA gyrase (Escherichia coli) (UniProt P0AES6+P0AES4)
Salmonella typhimurium [20] = test: Antimicrobial activity against Salmonella enterica Typhimurium harboring DNA gyrase GyrA QRDR; format: functional, Salmonella enterica subsp. enterica serovar Typhimurium
Neisseria gonorrhoeae [21] = test: Antimicrobial activity against Neisseria gonorrhoeae harboring DNA gyrase GyrB QRDR; format: functional
Helicobacter pylori [22] = test: Antimicrobial activity against Helicobacter pylori 1 harboring DNA gyrase GyrA QRDR; format: functional
Streptococcus pneumoniae [23] = test: Antimicrobial activity against Streptococcus pneumoniae harboring DNA gyrase GyrA QRDR; format: functional, organism-based
Enterococcus faecalis [24] = test: Antimicrobial activity against Enterococcus faecalis harboring DNA gyrase GyrB QRDR; format: functional
Methylovorus [25] = test: Antimicrobial activity against Methylovorus sp. harboring DNA gyrase GyrB QRDR; format: functional
Haemophilus influenzae [26] = test: Antimicrobial activity against Haemophilus influenzae harboring DNA gyrase GyrB QRDR; format: functional
Bacteroides fragilis [27] = test: Antimicrobial activity against Bacteroides fragilis harboring DNA gyrase GyrB QRDR; format: functional
Bacillus subtilis [28] = test: Antimicrobial activity against Bacillus subtilis harboring DNA gyrase GyrA QRDR; format: functional
[29] = test system: Mycolicibacterium fortuitum; test: Antimicrobial activity against Mycobacterium fortuitum harboring DNA gyrase GyrB QRDR; format: functional, organism-based
Enterococcus faecalis [30] = test: Antimicrobial activity against Enterococcus faecalis harboring DNA gyrase GyrA QRDR; format: functional
Borrelia burgdorferi [31] = test: Antimicrobial activity against Borrelia burgdorferi harboring DNA gyrase GyrB QRDR; format: functional; details: Borreliella burgdorferi
Pseudomonas aeruginosa [32] = test: Antimicrobial activity against Pseudomonas aeruginosa harboring DNA gyrase GyrB QRDR; format: functional, organism-based
Klebsiella oxytoca [33] = test: Antimicrobial activity against Klebsiella oxytoca harboring DNA gyrase GyrA QRDR; format: functional
Ehrlichia chaffeensis [34] = test: Antimicrobial activity against Ehrlichia chaffeensis harboring DNA gyrase GyrB QRDR; format: functional
Ehrlichia chaffeensis [35] = test: Antimicrobial activity against Ehrlichia chaffeensis harboring DNA gyrase GyrA QRDR; format: functional
Methylovorus [36] = test: Antimicrobial activity against Methylovorus sp. harboring DNA gyrase GyrA QRDR; format: functional
Helicobacter pylori [37] = test: Antimicrobial activity against Helicobacter pylori 2 harboring DNA gyrase GyrA QRDR; format: functional
Staphylococcus aureus [38] = test: Antimicrobial activity against Staphylococcus aureus harboring DNA gyrase GyrB QRDR; format: functional, organism-based

Compound: CCn1cc(C(=O)O)c(=O)c2cc(F)c(N3CCNCC3)nc21 [ENOXACIN]
- IC50 (DNA gyrase): 14 µM
- IC50 [1]: 156 µM

Compound: COc1c(N2C[C@@H]3CCCN[C@@H]3C2)c(F)cc2c(=O)c(C(=O)O)cn(C3CC3)c12 [MOXIFLOXACIN]
- CC25 [2]: 2 µM

Compound: CCn1cc(C(=O)O)c(=O)c2ccc(C)nc21 [NALIDIXIC ACID]
- IC50 [1]: 4750 µM

Compound: CC1COc2c(N3CCN(C)CC3)c(F)cc3c(=O)c(C(=O)O)cn1c23 (centres undefined) [OFLOXACIN]
- MIC50 (Bacillus subtilis [3]): 0.12 µg/mL (≈ 0.332 µM)
- MIC50 (Helicobacter pylori [4]): 0.25 µg/mL (≈ 0.692 µM)
- MIC50 (Borrelia burgdorferi [5]): 8 µg/mL (≈ 22.1 µM)
- IC50 (Staphylococcus aureus [6]): 10 µg/mL (≈ 27.7 µM)
- MIC50 (Staphylococcus aureus [6]): 0.5 µg/mL (≈ 1.38 µM)
- IC50 (Pseudomonas aeruginosa [7]): 0.5 µg/mL (≈ 1.38 µM)
- MIC50 (Pseudomonas aeruginosa [7]): 0.25 µg/mL (≈ 0.692 µM)
- MIC50 (Neisseria gonorrhoeae [8]): 0.008 µg/mL (≈ 0.0221 µM)
- IC50 (Streptococcus pneumoniae [9]): 40 µg/mL (≈ 111 µM)
- MIC50 (Streptococcus pneumoniae [9]): 1 µg/mL (≈ 2.77 µM)
- MIC50 (Salmonella typhimurium [10]): 0.01 µg/mL (≈ 0.0277 µM)
- MIC50 (Bacteroides fragilis [11]): 4 µg/mL (≈ 11.1 µM)
- IC50 (Escherichia coli [12]): 0.3 µg/mL (≈ 0.83 µM)
- MIC50 (Escherichia coli [12]): 0.01 µg/mL (≈ 0.0277 µM)
- MIC50 (Haemophilus influenzae [13]): 0.01 µg/mL (≈ 0.0277 µM)
- IC50 [14]: 1 µg/mL (≈ 2.77 µM)
- MIC50 [14]: 0.06 µg/mL (≈ 0.166 µM)
- IC50 [15]: 10 µg/mL (≈ 27.7 µM)
- MIC50 [15]: 1 µg/mL (≈ 2.77 µM)
- IC50 (Escherichia coli [16]): 0.3 µg/mL (≈ 0.83 µM)
- MIC50 (Escherichia coli [16]): 0.01 µg/mL (≈ 0.0277 µM)
- IC50 [17]: 10 µg/mL (≈ 27.7 µM)
- MIC50 [17]: 1 µg/mL (≈ 2.77 µM)
- MIC50 (Klebsiella oxytoca [18]): 0.01 µg/mL (≈ 0.0277 µM)
- CC25 [19]: 0.2 µM
- MIC50 (Salmonella typhimurium [20]): 0.01 µg/mL (≈ 0.0277 µM)
- MIC50 (Neisseria gonorrhoeae [21]): 0.008 µg/mL (≈ 0.0221 µM)
- MIC50 (Helicobacter pylori [22]): 0.06 µg/mL (≈ 0.166 µM)
- IC50 (Streptococcus pneumoniae [23]): 40 µg/mL (≈ 111 µM)
- MIC50 (Streptococcus pneumoniae [23]): 1 µg/mL (≈ 2.77 µM)
- MIC50 (Enterococcus faecalis [24]): 1 µg/mL (≈ 2.77 µM)
- MIC50 (Methylovorus [25]): 0.8 µg/mL (≈ 2.21 µM)
- MIC50 (Haemophilus influenzae [26]): 0.012 µg/mL (≈ 0.0332 µM)
- MIC50 (Bacteroides fragilis [27]): 4 µg/mL (≈ 11.1 µM)
- CC25 [2]: 7 µM
- IC50 [1]: 28 µM
- MIC50 (Bacillus subtilis [28]): 0.12 µg/mL (≈ 0.332 µM)
- IC50 [29]: 1 µg/mL (≈ 2.77 µM)
- MIC50 [29]: 0.06 µg/mL (≈ 0.166 µM)
- MIC50 (Enterococcus faecalis [30]): 1 µg/mL (≈ 2.77 µM)
- MIC50 (Borrelia burgdorferi [31]): 8 µg/mL (≈ 22.1 µM)
- IC50 (Pseudomonas aeruginosa [32]): 0.5 µg/mL (≈ 1.38 µM)
- MIC50 (Pseudomonas aeruginosa [32]): 0.25 µg/mL (≈ 0.692 µM)
- MIC50 (Klebsiella oxytoca [33]): 0.01 µg/mL (≈ 0.0277 µM)
- MIC50 (Ehrlichia chaffeensis [34]): 16 µg/mL (≈ 44.3 µM)
- MIC50 (Ehrlichia chaffeensis [35]): 16 µg/mL (≈ 44.3 µM)
- MIC50 (Methylovorus [36]): 0.8 µg/mL (≈ 2.21 µM)
- MIC50 (Helicobacter pylori [37]): 0.25 µg/mL (≈ 0.692 µM)
- IC50 (Staphylococcus aureus [38]): 10 µg/mL (≈ 27.7 µM)
- MIC50 (Staphylococcus aureus [38]): 0.5 µg/mL (≈ 1.38 µM)
